Sampled rows, rich in hits. Any-hit rate of the full collection: about 5.1%.
STAT3 inh-1: reduces IL-6 driven STAT3 reporter signal | inhibition, % at 5.5 µM | actives 0.89% (n = 190,000) | U3A cells, IL-6 STAT3-luciferase reporter, luminescence; host cell line lacks STAT1;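 active means inhibition above the mean inhibition across all screened compounds plus 3 SD, cut at about 44% in these data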;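 further: 0% = DMSO only wells and 100% = 100 µM nifuroxazide control wells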
STAT1 activator: increases IFN-gamma driven STAT1 reporter signal | AID 932 | activation (% of control), % at 5.5 µM | NIH 3T3 STAT1-luciferase reporter, luminescence; 100% = IFN-gamma alone, no compound | actives 2.6% (n = 200,000);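 active means activation above the screen-wide mean activation plus 3 SD, cut at about 130% in these data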;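 further: raw ratio to IFN-gamma control signal so 100% means no change and 0% no light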
NF-kB neuron act: NF-kB expression increase, human neuronal cells; actives 1.6% (n = 190,000); AID 1239; NF-kB reporter expression; hits give high values; fold change at 12.5 µM; in the data active means fold change above about 3.3
APP 5'UTR act: APP 5'UTR luciferase reporter activation | SH-SY5Y APP 5'UTR luciferase reporter, luminescence; zero percent = DMSO vehicle wells | activation, % at 2 µM | actives 1% (n = 190,000);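 active means activation above a set limit, based on mean plus 3 SD of controls, cut at about 140% in these data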
STAT3 activator: STAT3 signaling activation. activation (% of control), % at 5.6 µM. AID 871. actives 0.91% (n = 190,000). U3A cells, IL-6 STAT3-luciferase reporter, luminescence; 100% = signal with IL-6 EC80 alone;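 active means activation above the screen-wide mean of compound activation plus 3 SD, cut at about 130% in these data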;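 further: 0% = background luminescence of wells with medium and substrate only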
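system = STAT3-luciferase reporter U3A cells | reagent = IL-6 stimulus at 33 ng/mL final | timing = 1 h compound pre-exposure, 6 h IL-6 stimulation, 37 °C | measured by = luminescence | evaluation = % activation versus median of IL-6-stimulated wells | control set = IL-6-only wells as 100% reference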
STAT1 inh: reduces IFN-gamma driven STAT1 reporter signal. inhibition, % at 5.5 µM. NIH 3T3 STAT1-luciferase reporter, luminescence. actives 0.35% (n = 200,000);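 active means inhibition above a set limit, the mean inhibition across all tested compounds plus 3 SD, cut at about 34% in these data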;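 further: 0% = IFN-gamma with DMSO and 100% = IFN-gamma with 300 µM nifuroxazide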
STAT3 inh-2: STAT3 inhibition, confirmation assay | shares compounds with STAT3 inh-1 | U3A cells, IL-6 STAT3 luciferase reporter, luminescence; cell line lacks STAT1 | inhibition, % at 5.7 µM | actives 45% (n = 1,200) | AID 1265;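 active means inhibition above the hit cutoff computed for the primary STAT3 screen, cut at about 44% in these data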;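 further: 0% = IL-6 plus DMSO and 100% = IL-6 plus nifuroxazide control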
NFkB inh 2: inhibits NF-kappaB, counter-screen to STAT3 inhibitors; shares compounds with STAT3 inh-1; HEK293T NF-kB luciferase reporter, TNF-alpha induced; inhibition, % at 5.7 µM; actives 36% (n = 1,200); AID 1308;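 active means inhibition above the mean of solvent-only control wells plus 3 SD, cutoff set per campaign, cut at about 13% in these data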;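 further: 0% = TNF-alpha with DMSO and 100% = TNF-alpha with MG high control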
STAT1 inh STAT3c: counter-screen for STAT3 inhibitors: STAT1 inhibition. shares compounds with STAT3 inh-1. NIH 3T3 STAT1-luciferase reporter, IFN-gamma induced, luminescence. inhibition, % at 5.7 µM. actives 27% (n = 1,200). AID 1317;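 active means inhibition above the mean plus 3 SD of solvent-only control wells, limit set per screening run, cut at about 16% in these data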;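 further: 0% = DMSO with IFN-gamma and 100% = nifuroxazide control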
* hit, by the source's call; . = no result given.

SMILES	STAT3 inh-1	STAT1 activator	NF-kB neuron act	APP 5'UTR act	STAT3 activator	STAT1 inh	STAT3 inh-2	NFkB inh 2	STAT1 inh STAT3c
C/C(=N\NC(=O)c1ccncc1)c1cccs1	11.5	120.4	1.34	-4.8	97.2	-24.5	.	.	.
O=C(CC(Nc1ccccc1Cl)C(=O)O)c1ccccc1 (stereo not drawn)	62.3*	127.3	0.61	172.3*	48.9	-31.1	16.3	-41.4	-130.9
Cc1ccc(CNC(=O)COC(=O)c2cnc(C)cn2)cc1	12.1	101.0	1.06	-7.9	91.8	-3.6	.	.	.
COc1ccc(/C=N/Nc2ccccn2)c(OC)c1OC	9.9	114.9	1.01	35.9	93.8	-16.7	.	.	.
COC(=O)c1ccc(-c2nc3cc(Cl)c(N)cc3s2)cc1	86.8*	145.7*	1.56	141.7*	24.9	-48.1	68.8*	31.3*	-3.5
Cc1c(Cl)cnc(NC(=O)COC(=O)c2ccc3ncsc3c2)c1Cl	49.8*	87.0	1.15	-5.7	57.9	14.6	35.0	11.8	7.9
COc1ccc(C(=O)Nc2ccc(S(=O)(=O)N3CCc4ccccc43)cc2)cc1	51.3*	95.0	0.71	9.9	59.8	5.3	39.1	13.2*	2.2
O=C(O)c1cn(Cc2ccccc2)nc1-c1cccnc1	2.2	99.5	0.89	36.4	99.5	-0.6	.	.	.
CCCOC(=O)c1ccc(OCC(O)Cn2c(C)nc3ccccc32)cc1 (stereo not drawn)	60.6*	76.5	1.35	0.2	50.3	22.9	62.8*	20.1*	22.7*
O=S(=O)(Nc1nc2c(s1)CCCC2)c1ccc(F)cc1	2.6	105.5	0.63	-6.5	101.7	-6.0	.	.	.
COc1ccc(CCNc2ccc(N3C(=O)CC(C)C3=O)cc2[N+](=O)[O-])cc1OC (stereo not drawn)	69.7*	69.1	0.92	-5.5	43.7	32.8	58.0*	17.1*	14.3
CCCCOc1ccc(C(=O)Nc2ccncc2)cc1	78.6*	83.7	1.04	19.1	36.1	17.8	78.9*	3.9	13.5
COC(=O)Nc1ccc(S(=O)(=O)N2CCCC(C(=O)O)C2)cc1 (stereo not drawn)	4.5	103.3	0.88	4.5	104.4	-3.4	.	.	.
Nc1cc(-c2ccc(Br)cc2)[nH]n1	-8.8	104.4	1.02	14.6	111.2	-4.9	.	.	.
O=C(NNC(=O)C1CCCN(S(=O)(=O)c2cccc(F)c2)C1)C1CC1 (stereo not drawn)	7.5	101.5	1.02	6.6	94.3	-0.9	.	.	.
O=C(Nc1ccc(Br)cc1)C(c1ccccc1)c1ccccc1	-1.6	96.0	1.03	-5.4	102.4	3.2	.	.	.
CC/C(=N\NC(=O)c1c(-c2ccccc2)noc1C)c1ccc(C)o1	18.4	92.5	1.07	4.4	83.9	8.2	.	.	.
COc1ccc(/C=C/C(=O)N2CCCc3ccccc32)cc1	2.1	109.6	1.23	-3.4	98.2	-10.8	.	.	.
Cc1ccc2nc(-c3cccc(N)c3)[nH]c2c1	66.3*	93.2	4.8*	97.5	47.3	7.4	26.7	-9.9	-90.5
CCOc1ccc(-c2c[n+]3c(n2-c2ccccc2)CCCCC3)cc1	56.5*	74.3	0.54	22.0	51.4	28.2	72.5*	5.3	28.0*
CC1(C)OC(=O)N(c2ccccc2)C12C=Cc1c(ccc3ccccc13)O2 (stereo not drawn)	2.2	94.7	0.88	1.4	99.0	5.7	.	.	.
COC(=O)c1ccc(-c2nc3cc(N)ccc3o2)cc1	59.2*	105.9	2.33	-30.7	51.7	2.9	31.4	1.0	-48.0
COC1=C(Nc2ccc(C)cc2)C(=O)c2ccccc2C1=O	-18.0	110.6	0.96	30.3	112.4	-11.8	.	.	.
CCOc1ccc(-c2noc(CCC(=O)O)n2)cc1	59.1*	79.1	0.74	-40.5	54.9	23.3	40.0	23.7*	9.5
O=C(Nc1cccc(Cl)c1)c1ccc(-n2cncn2)c([N+](=O)[O-])c1	27.5	102.6	0.85	-7.2	84.8	-2.9	.	.	.
SMILES	STAT3 inh-1	STAT1 activator	NF-kB neuron act	APP 5'UTR act	STAT3 activator	STAT1 inh	STAT3 inh-2	NFkB inh 2	STAT1 inh STAT3c
Cc1ccc2[nH]c(=O)c(CN(CC3CCCO3)C(=S)Nc3ccccc3)cc2c1 (stereo not drawn)	15.6	101.3	0.56	-9.2	93.2	-1.5	.	.	.
O=C1CCCN1c1ccc(S(=O)(=O)N2CCC(c3ccccc3)CC2)cc1	69.1*	96.5	1.4	2.4	45.0	3.8	55.8*	12.4	9.9
Cc1cc(C(=O)COC(=O)c2ccc[nH]c2=O)c(C)n1C	-1.0	110.2	0.59	1.0	103.1	-11.4	.	.	.
CCOc1cccc2cc(-c3cn4cc(C)ccc4n3)c(=O)oc12	69.1*	141.4*	3.46*	-3.4	43.3	-45.5	39.3	-17.4	-81.6
O=C(COC(=O)c1ccccc1F)Nc1cccnc1Cl	11.4	101.6	1.4	22.1	93.5	-3.6	.	.	.
Cc1ccc(NC(=O)c2ccc3c(c2)OCCO3)cc1	76.9*	93.7	4.07*	145.1*	35.1	7.0	42.1	2.5	-83.8
N/C(=N\OC(=O)COc1ccc(Br)cc1Cl)c1ccccn1	57.1*	124.6	5.59*	193.0*	51.4	-27.7	-16.2	-45.8	-144.8
O=C(Nc1ccc(N2CCN(C(=O)c3ccc(Cl)cc3)CC2)cc1)c1ccc2c(c1)OCCO2	86.7*	88.3	0.53	-19.1	28.5	12.7	78.7*	28.7*	12.3
CC(NC(=O)COC(=O)c1ccc(N(C)C)cc1)c1ccccc1 (stereo not drawn)	10.8	107.1	0.92	2.6	97.3	-9.2	.	.	.
Cc1csc(N/N=C/c2ccccn2)n1	53.1*	74.1	1.51	127.0	58.6	27.7	20.5	9.6	-42.2
CC(C)c1nnc(NC(=O)c2ccc3c(c2)OCO3)s1	78.9*	79.4	4.77*	147.9*	32.4	21.8	48.5*	4.2	-55.5
Cc1nn(C)c(C)c1/C=N/NC(=O)c1csc2ccccc12	-5.4	114.4	1.17	-9.7	106.6	-16.2	.	.	.
CN(C)c1ccc(-c2nnc(-c3cccs3)o2)cc1	54.9*	75.5	7.23*	163.3*	56.2	25.0	10.9	-27.8	-136.5
CN(C)c1ccc(C(=S)Nc2ccccc2)cc1	57.2*	138.8*	2.94	132.2	52.9	-43.9	23.2	-36.8	-108.6
O=C(CCl)N(c1ccc(Cl)cc1)c1c[nH]c2ccccc12	33.8	79.3	1.03	-17.9	75.2	22.5	.	.	.

Source: PubChem
